Activity calls are given as the source filed them. The rule behind the calls is not given here.
Tests used:
[1] = system: Panel renal (Carcinoma cell lines); experiment: Antiproliferative activity against human Panel renal (Carcinoma cell lines) assessed as cell growth inhibition measured after 48 hrs by SRB assay
SK-MEL-2 [2] = experiment: Antiproliferative activity against human SK-MEL-2 cells assessed as total growth inhibition measured after 48 hrs by SRB assay; conditions: SK-MEL-2, 48 h
[3] = target: RAF proto-oncogene serine/threonine-protein kinase (Homo sapiens, UniProt P04049); experiment: Inhibition of human wild type CRAF using myelin basic protein as substrate in presence of [gamma-33P]ATP incubated for 40 mins by scintillation counting method
RAF proto-oncogene serine/threonine-protein kinase, sequence (P04049 whole entry): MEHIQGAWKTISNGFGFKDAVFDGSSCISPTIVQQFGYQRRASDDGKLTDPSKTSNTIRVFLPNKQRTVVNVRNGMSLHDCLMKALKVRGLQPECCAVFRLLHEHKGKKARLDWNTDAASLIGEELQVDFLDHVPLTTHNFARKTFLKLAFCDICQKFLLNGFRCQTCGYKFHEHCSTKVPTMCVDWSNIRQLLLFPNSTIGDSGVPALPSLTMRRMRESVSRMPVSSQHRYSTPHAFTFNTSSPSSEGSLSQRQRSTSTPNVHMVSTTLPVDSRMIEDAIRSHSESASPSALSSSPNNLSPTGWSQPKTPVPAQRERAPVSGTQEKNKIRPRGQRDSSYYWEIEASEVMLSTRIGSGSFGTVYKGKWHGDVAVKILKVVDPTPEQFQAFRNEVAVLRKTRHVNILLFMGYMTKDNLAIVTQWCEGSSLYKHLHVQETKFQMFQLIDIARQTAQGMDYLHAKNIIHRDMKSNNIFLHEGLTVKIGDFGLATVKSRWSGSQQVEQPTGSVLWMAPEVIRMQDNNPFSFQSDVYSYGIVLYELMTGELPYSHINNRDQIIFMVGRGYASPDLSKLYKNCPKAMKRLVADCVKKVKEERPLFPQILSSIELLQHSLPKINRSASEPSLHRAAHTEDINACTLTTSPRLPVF

UACC-257 [4] = experiment: Antiproliferative activity against human UACC-257 cells assessed as total growth inhibition measured after 48 hrs by SRB assay; conditions: UACC-257, 48 h
SK-MEL-5 [5] = experiment: Antiproliferative activity against human SK-MEL-5 cells assessed as cell growth inhibition measured after 48 hrs by SRB assay; conditions: SK-MEL-5, 48 h
MDA-MB-435 [6] = experiment: Antiproliferative activity against human MDA-MB-435 cells assessed as total growth inhibition measured after 48 hrs by SRB assay; conditions: MDA-MB-435, 48 h
SK-MEL-28 [7] = experiment: Antiproliferative activity against human SK-MEL-28 cells assessed as cell growth inhibition measured after 48 hrs by SRB assay; conditions: SK-MEL-28, 48 h
[8] = system: Panel colon (Carcinoma cell lines); experiment: cells; conditions: Homo sapiens, 48 h, read-out: INH
M14 [9] = experiment: Antiproliferative activity against human M14 cells assessed as cell growth inhibition measured after 48 hrs by SRB assay; conditions: M14, 48 h
UACC-62 [10] = experiment: Antiproliferative activity against human UACC-62 cells assessed as cell growth inhibition measured after 48 hrs by SRB assay; conditions: UACC-62, 48 h
MDA-MB-435 [11] = experiment: Antiproliferative activity against human MDA-MB-435 cells assessed as cell growth inhibition measured after 48 hrs by SRB assay; conditions: MDA-MB-435, 48 h
NSCLC = experiment: Antiproliferative activity against human NSCLC cell line assessed as cell growth inhibition measured after 48 hrs by SRB assay
in vitro = conditions: human, BJ cells and Malme-3M cells
[12] = Cytotoxicity against human L132 cells assessed as cell growth inhibition incubated for 48 hrs by MTT assay; format: toxicity, cell-based
[13] = system: Panel leukemia (Carcinoma cell lines); experiment: cells; conditions: Homo sapiens, 48 h, read-out: INH
[14] = system: Panel melanoma (Carcinoma cell lines); experiment: cells; conditions: Homo sapiens, 48 h, read-out: INH
[15] = system: Panel melanoma (Carcinoma cell lines); experiment: Antiproliferative activity against human Panel melanoma (Carcinoma cell lines) assessed as cell growth inhibition measured after 48 hrs by SRB assay
[16] = Cytotoxicity against human BJ cells assessed as cell growth inhibition incubated for 48 hrs by MTT assay; format: toxicity, cell-based
Method in brief: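 BJ1 normal skin fibroblasts were seeded at 10 × 10³ cells/well with compound in triplicate wells and grown in DMEM-F12 at 37 °C, 5% CO₂, across an eight-point dilution series. Growth inhibition was calculated as (1 − T/C) × 100, and IC50 was taken from the dose–response curve.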

[17] = system: Panel breast (Carcinoma cell lines); experiment: Antiproliferative activity against human Panel breast (Carcinoma cell lines) assessed as cell growth inhibition measured after 48 hrs by SRB assay
SK-MEL-5 [18] = experiment: Antiproliferative activity against human SK-MEL-5 cells assessed as total growth inhibition measured after 48 hrs by SRB assay; conditions: SK-MEL-5, 48 h
[19] = system: Panel ovarian (Carcinoma cell lines); experiment: Antiproliferative activity against human Panel ovarian (Carcinoma cell lines) assessed as cell growth inhibition measured after 48 hrs by SRB assay
M14 [20] = experiment: Antiproliferative activity against human M14 cells assessed as total growth inhibition measured after 48 hrs by SRB assay; conditions: M14, 48 h
Malme-3M [21] = experiment: Antiproliferative activity against human Malme-3M cells assessed as total growth inhibition measured after 48 hrs by SRB assay
SK-MEL-28 [22] = experiment: Antiproliferative activity against human SK-MEL-28 cells assessed as total growth inhibition measured after 48 hrs by SRB assay; conditions: SK-MEL-28, 48 h
[23] = system: Panel colon (Carcinoma cell lines); experiment: Antiproliferative activity against human Panel colon (Carcinoma cell lines) assessed as cell growth inhibition measured after 48 hrs by SRB assay
UACC-62 [24] = experiment: Antiproliferative activity against human UACC-62 cells assessed as total growth inhibition measured after 48 hrs by SRB assay; conditions: UACC-62, 48 h
UACC-257 [25] = experiment: Antiproliferative activity against human UACC-257 cells assessed as cell growth inhibition measured after 48 hrs by SRB assay; conditions: UACC-257, 48 h
LOX IMVI [26] = experiment: Antiproliferative activity against human LOX IMVI cells assessed as total growth inhibition measured after 48 hrs by SRB assay
Malme-3M [27] = experiment: Antiproliferative activity against human Malme-3M cells assessed as cell growth inhibition measured after 48 hrs by SRB assay
LOX IMVI [28] = experiment: Antiproliferative activity against human LOX IMVI cells assessed as cell growth inhibition measured after 48 hrs by SRB assay
[29] = system: Panel ovarian (Carcinoma cell lines); experiment: cells; conditions: Homo sapiens, 48 h, read-out: INH
[30] = system: Panel leukemia (Carcinoma cell lines); experiment: Antiproliferative activity against human Panel leukemia (Carcinoma cell lines) assessed as cell growth inhibition measured after 48 hrs by SRB assay
SK-MEL-2 [31] = experiment: Antiproliferative activity against human SK-MEL-2 cells assessed as cell growth inhibition measured after 48 hrs by SRB assay; conditions: SK-MEL-2, 48 h
[32] = system: Panel CNS (Carcinoma cell lines); experiment: Antiproliferative activity against human Panel CNS (Carcinoma cell lines) assessed as cell growth inhibition measured after 48 hrs by SRB assay
[33] = system: Panel prostate (Carcinoma cell lines); experiment: Antiproliferative activity against human Panel prostate (Carcinoma cell lines) assessed as cell growth inhibition measured after 48 hrs by SRB assay
A-375 [34] = experiment: Inhibition of Pan-Raf in human A-375 cells assessed as reduction in ERK phosphorylation at 5 uM measured after 24 hrs by immunoblot assay; format: cell-based
Method in brief: (§1)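 A375 cells were treated for 24 h, including at 5 μM alongside vemurafenib. Cells were lysed in RIPA buffer with phosphatase and protease inhibitors, separated by SDS-PAGE and blotted to PVDF. Blots were probed for phospho-MEK1/2, phospho-ERK1/2, total MEK and total ERK, with chemiluminescent detection.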

A-375 [35] = experiment: Inhibition of Pan-Raf in human A-375 cells assessed as reduction in MEK phosphorylation at 5 uM measured after 24 hrs by immunoblot assay; format: cell-based; method in brief: as §1
[36] = Stability in rat plasma assessed as parent compound remaining at 10 uM measured after 30 mins by LC-MS analysis; format: ADME, cell-free; conditions: read-out: Stability
Method in brief: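 About 10 μM compound shaken in human or rat plasma at 37 °C for 30 and 120 min. Acetonitrile added, samples centrifuged at 4 °C, and remaining parent in the supernatant quantified by LC−MS. Procaine and diltiazem run as references.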

[37] = target: Serine/threonine-protein kinase B-raf (Homo sapiens, UniProt P15056); experiment: Inhibition of human wild type BRAF using myelin basic protein as substrate in presence of [gamma-33P]ATP incubated for 40 mins by scintillation counting method
Serine/threonine-protein kinase B-raf (Homo sapiens, UniProt P15056), sequence (P15056 whole entry): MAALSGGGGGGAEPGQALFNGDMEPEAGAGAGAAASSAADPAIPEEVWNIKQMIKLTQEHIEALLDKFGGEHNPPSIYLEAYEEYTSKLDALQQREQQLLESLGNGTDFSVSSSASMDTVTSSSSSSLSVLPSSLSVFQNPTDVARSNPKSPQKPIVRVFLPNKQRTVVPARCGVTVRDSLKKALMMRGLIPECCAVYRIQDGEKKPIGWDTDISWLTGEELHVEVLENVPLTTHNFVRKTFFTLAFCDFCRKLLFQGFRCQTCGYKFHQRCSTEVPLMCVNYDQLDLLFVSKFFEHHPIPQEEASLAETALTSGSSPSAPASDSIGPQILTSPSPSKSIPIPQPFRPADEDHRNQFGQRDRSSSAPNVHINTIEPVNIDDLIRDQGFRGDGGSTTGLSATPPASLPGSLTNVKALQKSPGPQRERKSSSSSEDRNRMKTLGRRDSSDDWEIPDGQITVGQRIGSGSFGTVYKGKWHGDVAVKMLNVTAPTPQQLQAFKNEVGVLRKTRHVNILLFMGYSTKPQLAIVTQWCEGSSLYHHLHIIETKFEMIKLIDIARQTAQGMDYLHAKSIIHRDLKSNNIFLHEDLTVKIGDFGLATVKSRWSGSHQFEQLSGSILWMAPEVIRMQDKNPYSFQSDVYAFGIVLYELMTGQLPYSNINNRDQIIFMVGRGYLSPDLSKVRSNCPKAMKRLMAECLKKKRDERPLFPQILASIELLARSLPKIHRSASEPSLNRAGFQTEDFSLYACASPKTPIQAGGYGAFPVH
Method in brief: (§2)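 Radiometric kinase assay run at Reaction Biology. Kinase (5−10 mU) in 25 mM Tris pH 7.5, 0.02 mM EGTA, 10 mM magnesium acetate with 0.66 mg/mL myelin basic protein and [γ-33P]ATP at 1 μM ATP. Reaction started with Mg-ATP and run 40 min at room temperature, then stopped with 3% phosphoric acid. Spotted on P30 filtermat, washed, scintillation counted.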

[38] = target: Serine/threonine-protein kinase B-raf (Homo sapiens, UniProt P15056, V600E); experiment: Inhibition of human BRAF V600E mutant using myelin basic protein as substrate in presence of [gamma-33P]ATP incubated for 40 mins by scintillation counting method; method in brief: as §2
Serine/threonine-protein kinase B-raf (Homo sapiens, UniProt P15056, V600E), sequence (P15056 2-766 V600E limits assumed): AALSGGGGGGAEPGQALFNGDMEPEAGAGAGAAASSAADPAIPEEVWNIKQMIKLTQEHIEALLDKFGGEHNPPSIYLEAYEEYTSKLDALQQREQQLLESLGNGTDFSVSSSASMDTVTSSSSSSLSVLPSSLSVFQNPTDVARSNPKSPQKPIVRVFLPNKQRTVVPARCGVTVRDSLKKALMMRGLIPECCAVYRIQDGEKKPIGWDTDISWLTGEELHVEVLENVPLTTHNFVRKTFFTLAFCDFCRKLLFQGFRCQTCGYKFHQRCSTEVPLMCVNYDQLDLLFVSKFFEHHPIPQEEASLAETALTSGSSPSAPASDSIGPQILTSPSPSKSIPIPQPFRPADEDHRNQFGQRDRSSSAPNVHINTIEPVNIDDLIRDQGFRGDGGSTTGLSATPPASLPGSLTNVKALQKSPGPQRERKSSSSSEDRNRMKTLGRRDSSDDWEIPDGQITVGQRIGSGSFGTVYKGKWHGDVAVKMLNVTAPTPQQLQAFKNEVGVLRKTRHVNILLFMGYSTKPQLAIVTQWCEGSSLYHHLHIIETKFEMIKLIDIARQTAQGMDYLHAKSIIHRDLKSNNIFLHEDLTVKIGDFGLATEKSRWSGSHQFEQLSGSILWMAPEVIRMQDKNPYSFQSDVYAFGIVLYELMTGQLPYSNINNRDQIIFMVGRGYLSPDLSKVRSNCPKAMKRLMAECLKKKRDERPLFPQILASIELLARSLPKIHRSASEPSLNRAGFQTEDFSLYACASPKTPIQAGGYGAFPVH

In the case of COc1ccc(S(=O)(=O)NCCNc2nccc(-c3c(-c4ccccc4)nc4sccn34)n2)cc1, the IC50 [1] is reported as 3.7 µM, the TGI (SK-MEL-2 [2]) is reported as over 100 µM and the IC50 [3] is reported as 0.172 µM. It also gave a TGI (UACC-257 [4]) of over 100 µM, an IC50 (SK-MEL-5 [5]) of 1.7 µM and a TGI (MDA-MB-435 [6]) of over 100 µM. It also gave an IC50 (SK-MEL-28 [7]) of 5.7 µM, an inhibition at 10 µM [8] of 76.7% and an IC50 (M14 [9]) of 2.7 µM. For the same molecule, the IC50 (UACC-62 [10]) was 1.1 µM, the IC50 (MDA-MB-435 [11]) was 1.2 µM and the IC50 (NSCLC) was 5.42 µM. For the same molecule, the selectivity ratio (in vitro) was 6.4, the IC50 at 48 h [12] was 60.2 µM and the inhibition at 10 µM [13] was 81.3%. The inhibition at 10 µM [14] was 83.8%, the IC50 [15] was 4.03 µM and the IC50 at 48 h [16] was 55.6 µM. It also gave an IC50 [17] of 13.3 µM, a TGI (SK-MEL-5 [18]) of over 100 µM and an IC50 [19] of 3.57 µM. The TGI (M14 [20]) was over 100 µM, the TGI (Malme-3M [21]) was over 100 µM and the TGI (SK-MEL-28 [22]) was over 100 µM. For the same molecule, the IC50 [23] was 2.19 µM, the TGI (UACC-62 [24]) was over 100 µM and the IC50 (UACC-257 [25]) was 6.4 µM. For the same molecule, the TGI (LOX IMVI [26]) was over 100 µM, the IC50 (Malme-3M [27]) was 8.7 µM and the IC50 (LOX IMVI [28]) was 3.9 µM. The inhibition at 10 µM [29] was 73.2%, the IC50 [30] was 2.99 µM and the IC50 (SK-MEL-2 [31]) was 4.9 µM. For the same molecule, the IC50 [32] was 6.46 µM and the IC50 [33] was 2.45 µM.
For CCCS(=O)(=O)Nc1ccc(F)c(C(=O)c2c[nH]c3ncc(-c4ccc(Cl)cc4)cc23)c1F, the inhibition (A-375 [34]) was “Active” and the inhibition (A-375 [35]) was “Active”.
CCN(CC)CCOC(=O)c1ccc(N)cc1 [PROCAINE] showed a remaining at 0.5 h, 10 µM [36] of 84.9%.
Work on COc1cccc(-c2nc3sccn3c2-c2ccnc(NCCNS(=O)(=O)c3ccc4ccccc4c3)n2)c1 yielded an IC50 [3] of 0.19 µM, an inhibition at 10 µM [8] of 83.1% and an IC50 [37] of 0.921 µM. The IC50 [38] was 0.169 µM.

Reference: ChEMBL document CHEMBL5046217, “Discovery of New Imidazo[2,1-b]thiazole Derivatives as Potent Pan-RAF Inhibitors with Promising In Vitro and In Vivo Anti-melanoma Activity” (J Med Chem, 2021)
